GRK2 inh – compounds blocking aptamer binding on GRK2 – biochemical, human GRK2, bead flow cytometry, HTS, primary screen; Beta-adrenergic receptor kinase 1 (Homo sapiens), P25098; FAM-aptamer displacement from GRK2; inhibition of aptamer binding, % at 10 µM; 330,000 tested, 0.59% active; AID 488847, 2010;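 active = inhibition of aptamer binding above 40%, roughly 3 SD of noise, on plates passing a quality check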;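 also: median bead fluorescence of bound FAM aptamer so fluorescent compounds give negative values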
Target sequence (P25098 whole entry, looked up): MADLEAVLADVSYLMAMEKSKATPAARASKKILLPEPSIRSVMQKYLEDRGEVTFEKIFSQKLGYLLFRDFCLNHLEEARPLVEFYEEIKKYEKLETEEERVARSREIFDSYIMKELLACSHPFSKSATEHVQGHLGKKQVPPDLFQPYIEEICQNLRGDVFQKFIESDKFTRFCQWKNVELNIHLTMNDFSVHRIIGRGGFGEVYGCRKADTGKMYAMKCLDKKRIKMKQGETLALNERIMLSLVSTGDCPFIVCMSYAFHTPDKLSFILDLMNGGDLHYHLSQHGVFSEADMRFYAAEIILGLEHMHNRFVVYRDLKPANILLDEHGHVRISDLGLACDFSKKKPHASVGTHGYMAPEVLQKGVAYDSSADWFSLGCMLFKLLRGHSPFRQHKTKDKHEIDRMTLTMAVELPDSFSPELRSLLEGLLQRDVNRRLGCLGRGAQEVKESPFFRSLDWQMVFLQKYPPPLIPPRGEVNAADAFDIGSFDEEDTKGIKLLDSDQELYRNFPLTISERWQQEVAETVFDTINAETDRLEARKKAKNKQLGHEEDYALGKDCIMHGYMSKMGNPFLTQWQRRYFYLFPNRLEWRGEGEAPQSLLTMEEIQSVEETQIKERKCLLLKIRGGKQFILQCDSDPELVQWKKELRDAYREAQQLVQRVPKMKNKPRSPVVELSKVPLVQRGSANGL
DAGLB inhibitor – DAGLB lipase inhibitors, primary screen, biochemical, fluorescence, HTS | HEK293T DAGLB membrane lysate, EnzChek fluorogenic substrate | inhibition, % at 5.17 µM | Diacylglycerol lipase-beta (Homo sapiens), Q8NCG7 | 340,000 tested, 0.059% active; in the data active = inhibition above about 34%;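 also: 0% = enzyme with vehicle and 100% = wells lacking enzyme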
core dimer inh – inhibitors of HCV core protein dimerization, primary screen, biochemical, TR-FRET, high-throughput; TR-FRET GST/Flag-core106 dimerization, 1536-well; inhibition, % at 5 µM; 300,000 tested, 0.33% active; AID 1899, 2009;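 active = inhibition above the mean of all tested compounds plus 3 SD, set per screening campaign, cut at about 45% in these data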
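Assay system: tagged HCV core106 pair (GST and Flag); medium: KF-containing HEPES buffer, pH 7.45, DTT, CHAPS, BSA; also added: Eu donor and XL665 acceptor anti-tag antibodies; dosing: 5 µM single dose; timing: compound-protein-antibody incubation 4 h at 22.5 °C; signal: TR-FRET 671 and 617 nm emission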
FID counter – compounds displacing fluorescent DNA intercalator, primary screen, artefact control for HCV NS3 helicase inhibitor project, biochemical, FID fluorescence; DNA fluorescent intercalator displacement; inhibition, % at 7.9 µM; 290,000 tested, 0.17% active; AID 1845, 2009; in the data active = inhibition above about 37%;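 also: 0% = vehicle and 100% = reference compound; higher means more ethidium bromide displaced from hairpin DNA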
NS3 helicase inh – inhibitors of HCV NS3 helicase, primary screen, biochemical, Cy5 molecular beacon fluorescence; 290,000 tested, 0.56% active; NS3 helicase DNA unwinding; Hepatitis C virus NS3 helicase; inhibition, % at 10.9 µM;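 active = inhibition above the mean of all tested compounds plus 3 SD, set per campaign, cut at about 35% in these data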;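 also: 0% = DMSO wells and 100% = thioflavine S control wells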
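Assay system – hepatitis C virus NS3 helicase domain fragment enzyme · Buffer or medium – MOPS pH 6.5, MgCl2, DTT, Tween20, BSA · Reagent – Cy5/quencher beacon DNA duplex and ATP to start · Compound – single 10.9 µM dose · Timing – 1 h at 25 °C · Technique – Cy5 beacon fluorescence read at start and 1 h · Measure – % inhibition of unwinding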
GPR7 antag – GPR7 receptor antagonists, primary screen, cell-based, fluorescence, single concentration; Neuropeptides B/W receptor type 1 (Homo sapiens), P48145; GPR7-expressing cells, fluorescence antagonist assay; inhibition, % at 4.4 µM; 290,000 tested, 1.1% active; AID 1861, 2009; in the data active = inhibition above about 16%, passing the limit was not always enough;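 also: cells stimulated with the agonist NPW; 0% = agonist with vehicle and 100% = vehicle without agonist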
* = called active by the depositor; · = not tested or not shown. This is a sample that favours compounds with a hit; in the whole collection about 2.2% have one here.

SMILES	GRK2 inh	DAGLB inhibitor	core dimer inh	FID counter	NS3 helicase inh	GPR7 antag
CCCCN(C(=O)Cn1nnc2ccccc21)C(C(=O)NCCOC)c1ccccc1 (stereo unspecified)	1.0	3.5	-3.1	-32.3	4.8	19.4*
COc1cc(CNCCCN2CCOCC2)cc(Br)c1OCc1ccc(Cl)cc1	0.0	-2.0	-4.8	41.5*	-77.6	58.8*
COC(=O)c1sc2cc(C(F)(F)F)cnc2c1-c1cccnc1	12.0	2.2	-0.4	-6.5	7.2	-4.9
Cc1ccc(C)c(-n2ccnc2SCC(=O)O)c1	0.0	-1.0	-2.7	-2.2	-4.9	-7.3
c1ccc(COc2ccc(OCCCCN3CCCCC3)cc2)cc1	0.0	0.2	2.7	44.4*	-4.6	14.9
NC(=O)c1c(NC(=O)CN2CCN(S(=O)(=O)c3ccccc3)CC2)sc2c1CCC2	3.0	-2.4	47.5*	·	·	·
CC1CCC2(CC1)NC(=O)N(CC(=O)Nc1sc3c(c1C(N)=O)CCC3)C2=O (stereo unspecified)	38.0	2.2	52.2*	-10.7	-0.4	5.2
CCOC(=O)/C=C/C(=O)OCC(=O)N1CCN(C(=O)c2ccco2)CC1	5.0	2.9	1.4	-12.2	10.2	-17.4
Nc1nc(-c2ccccc2)cc(N2CCCCC2)n1	0.0	0.3	-0.3	2.2	-14.8	13.9*
COCCn1cnnc1SCC(=O)c1ccc(S(=O)(=O)N2CCCC2)cc1	0.0	-2.7	53.6*	-5.0	-1.1	-8.4
Nc1ccc2cccc(O)c2c1	·	5.1	·	·	·	·
COc1ccc(CCC(=O)Nc2ccc(OC)c(S(=O)(=O)N3CCCCC3)c2)cc1OC	0.0	0.2	·	·	·	·
O=c1c2c([N+](=O)[O-])cc([N+](=O)[O-])cc2sn1Cc1ccccc1	4.0	7.3	-5.8	0.8	16.9	4.5
O=C(NCC1CCCO1)c1ccc(COCC(F)(F)C(F)F)cc1 (stereo unspecified)	0.0	-2.3	-0.5	-5.6	-5.5	16.5*
Cc1cc(C)n2c(Nc3ccc4c(c3)OCCO4)c(-c3ccc(C)o3)nc2n1	0.0	3.8	-10.5	-13.5	2.1	-12.8
CC(=O)[C@@H]1[C@@H]2C(=O)N(c3ccc(F)c(Cl)c3)C(=O)[C@@H]2C2c3ccccc3C=CN21 (stereo partly specified)	3.0	·	31.6	-16.0	7.2	-1.0
O=C(C[C@H]1C[C@@H]2c3cc(NC(=O)c4ccc5c(c4)OCO5)ccc3O[C@@H]2[C@H](CO)O1)NCc1cc(F)ccc1F	·	-3.1	·	·	·	·
O=C(OCc1cc(=O)n2c(n1)sc1ccccc12)c1cccc(O)c1	3.0	-2.2	50.8*	-3.2	9.5	-8.9
Cc1ccc(NC(=O)Cn2nc(C)c3ccccc3c2=O)cc1F	0.0	-0.5	3.5	-3.6	-3.0	18.6*
O=C(CN1c2cccc3cccc(c23)S1(=O)=O)Nc1ccc(S(=O)(=O)N2CCOCC2)cc1	1.0	2.1	56.1*	-18.8	7.7	-2.6
Cc1onc(-c2ccccc2)c1C(=O)Nc1nc(-c2ccccc2)cs1	1.0	-16.0	54.0*	-17.7	-5.2	-27.1
Cc1ccc(CSC2=Nc3ccccc3C3=NC(CC(=O)NCc4ccco4)C(=O)N23)cc1 (stereo unspecified)	5.0	-1.1	64.2*	-23.9	30.5	3.3
O=C(/C=C/c1ccco1)N1CCN(S(=O)(=O)c2ccccc2)CC1	78.0*	1.0	·	·	·	·
Cc1c(/C=N/NC(=O)c2ccc(O)cc2)c2ccccn2c1C(=O)c1ccc(F)cc1	0.0	6.9	0.5	-5.7	11.6	19.9*
Cc1cccc(N2CC(C(=O)Nc3nnc(SCC(=O)NCC4CCCO4)s3)CC2=O)c1 (stereo unspecified)	3.0	3.7	65.1*	-38.0	19.7	-21.1
SMILES	GRK2 inh	DAGLB inhibitor	core dimer inh	FID counter	NS3 helicase inh	GPR7 antag
Cc1sc2ncnc(N3CCC(C(=O)Nc4cc(C(F)(F)F)ccc4OCC(F)(F)F)CC3)c2c1C	·	-9.8	·	·	·	·
Clc1ccc(CSc2nncn2-c2ccc3c(c2)OCCO3)cc1	0.0	-0.2	2.1	-14.5	-2.7	18.8*
O=C(Cc1cccs1)NCCSc1c(-c2ccc(Cl)cc2)[nH]c2ccccc12	0.0	-1.0	-427.5	1.2	-0.1	19.2*
O=C(CN1C(=O)CSc2cc(S(=O)(=O)N3CCCCCC3)ccc21)NCCc1ccccc1	0.0	1.2	15.8	-38.9	5.2	-6.3
Cc1ccccc1P(=O)(c1ccccc1)c1ccccc1C	·	-2.3	·	·	·	·
CCOc1cc(C(=O)Nc2cccc(OCC(=O)N3CCOCC3)c2)cc(OCC)c1OCC	2.0	-1.9	-8.1	-37.1	14.1	-0.1
COc1ccc2c(C)cc(SCC(=O)Nc3nsc(-c4ccc(C)cc4)n3)nc2c1	45.0*	-0.6	20.1	-4.8	-2.7	-1.4
Cc1cccc(OCC(=O)Nc2ccc3c(c2)C(=O)NC3=O)c1	3.0	-2.8	-0.4	-19.0	-2.7	12.3
O=C(NCc1ccc(Cl)cc1)C1CCCN(C(=O)c2ccc(Cl)cc2)C1 (stereo unspecified)	2.0	-0.4	·	·	·	·
CCOc1ccc(CN(C)C(=O)CNC(=O)c2ccc(Br)o2)cc1OC	0.0	-1.0	8.7	-16.2	-1.5	6.4
CN1CCCN(S(=O)(=O)c2cccc(C#N)c2)CC1	0.0	2.4	-6.5	1.4	15.1	-12.3
Cc1occc1C(=O)NNC(=S)Nc1ccccc1C(F)(F)F	0.0	0.3	-5.4	-2.7	4.7	-2.2
O=C(NS(=O)(=O)Oc1ccccc1F)OC[C@@H]1CCCN2CCCCC12 (stereo partly specified)	0.0	0.2	-2.4	-5.6	-12.6	-6.0
Cc1[nH]c(C)c(S(=O)(=O)N2CCCCC2)c1C(=O)N1CCCCC1	4.0	-1.1	7.4	-9.8	1.2	-17.4
O=C(O)c1ccc(N/N=C/C=C/c2ccc([N+](=O)[O-])o2)cc1	91.0*	21.5	-27.9	-1.8	4.9	-1.7
CN(C)CC(=O)c1c(N)n(Cc2ccccc2)c(=O)n(C)c1=O	6.0	-3.4	-0.7	3.0	0.8	-4.3
COCCOC(=O)c1c(C)oc2ccc(OCc3cc(C(=O)OC)oc3C)cc12	1.0	-10.4	7.0	-19.6	-13.2	-15.1
CCOc1ccccc1N(C(=O)c1snc(C(N)=O)c1N)C(C(=O)NC1CCCC1)c1ccco1 (stereo unspecified)	4.0	0.2	3.3	-32.5	-12.6	20.9*

Source: PubChem BioAssay
